# Measured values: ChEMBL document CHEMBL1121923, “N2- and C-7 substituted actinomycin D analogues: synthesis, DNA-binding affinity, and biochemical and biological properties. Structure-activity relationship” (J Med Chem, 1981)
# Key:
# Calf thymus DNA [1] = assay: Apparent number of binding sites per base pairs in DNA; d indicates solubility too low for determination; type: nucleic-acid assay; details: Bos taurus
# Method in brief: (§1)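 Calf thymus DNA; apparent binding constant and apparent number of drug binding sites per base pair, taken from a Scatchard plot of binding isotherms obtained by spectral titration. Run in 0.01 M phosphate buffer, pH 7.0, at 20 °C.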
# Calf thymus DNA [2] = assay: Apparent binding constant against calf thymus DNA-drug complex; d indicates solubility too low for determination; type: nucleic-acid assay; details: Bos taurus; method in brief: as §1
# P388 [3] = assay: Concentration of compound required for 50% inhibition of incorporation of labeled uridine by P388 cells for the synthesis of RNA (in vitro); Solubility too low; type: functional, cell-based; details: Mus musculus
# P388 [4] = assay: Concentration of compound required for 50% inhibition of incorporation of labeled thymidine by p388 cells for synthesis of DNA (in vitro); Solubility too low; type: functional, cell-based; details: Mus musculus
# P388 [5] = assay: Concentration of compound required for 50% inhibition of synthesis of DNA in cultured P388 cells; type: functional; details: Mus musculus, read-out: ED50 (the source's name)
# P388 [6] = assay: Concentration of compound required for 50% inhibition of synthesis of RNA in cultured P388 cells; type: functional; details: Mus musculus, read-out: ED50 (the source's name)
Bapp (Calf thymus DNA [1]),K app (Calf thymus DNA [2]),Compound,ED50 (P388 [3]),ED50 (P388 [4]),EC50 (P388 [5]),EC50 (P388 [6])
Not measurable,Not measurable,CCCCCCCCC/N=c1/cc(C(=O)N[C@@H]2C(=O)N[C@H](C(C)C)C(=O)N3CCC[C@@H]3C(=O)N(C)CC(=O)N(C)[C@@H](C(C)C)C(=O)O[C@@H]2C)c2nc3c(C(=O)N[C@H]4C(=O)N[C@@H](C(C)C)C(=O)N5CCC[C@H]5C(=O)N(C)CC(=O)N(C)[C@H](C(C)C)C(=O)O[C@H]4C)c(N)c(O)c(C)c3oc-2c1C,Solubility too low,Solubility too low,,
,,Cc1c2oc3c(C)c(O)c(N)c(C(=O)N[C@@H]4C(=O)N[C@H](C(C)C)C(=O)N5CCC[C@H]5C(=O)N(C)CC(=O)N(C)[C@@H](C(C)C)C(=O)O[C@@H]4C)c3nc-2c(C(=O)N[C@@H]2C(=O)N[C@H](C(C)C)C(=O)N3CCC[C@H]3C(=O)N(C)CC(=O)N(C)[C@@H](C(C)C)C(=O)O[C@@H]2C)c/c1=N/Cc1ccc(Cl)c(Cl)c1,,,418 nM,96 nM
